Test [1] deals with Staphylococcus epidermidis. Put plainly: Antibacterial activity against Staphylococcus epidermidis ATCC 14990 assessed as reduction in microbial growth after 24 hrs by agar well diffusion assay. It is filed as functional. Conditions: ATCC 14990, 24 h. (In general: A growth-free zone around the sample is the usual read-out of agar diffusion tests.)
Test [2] concerns Streptococcus mutans. Put plainly: Antibacterial activity against Streptococcus mutans ATCC 25175 assessed as reduction in microbial growth after 24 hrs by agar well diffusion assay. The settings on record: ATCC 25175, 24 h. The format is functional.
The test system of test [3] is Bacillus subtilis. The test can be described thus: Antibacterial activity against Bacillus subtilis ATCC 6633 assessed as reduction in microbial growth after 24 hrs by agar well diffusion assay. The settings on record: ATCC 6633, 24 h. It is filed as functional.
Test [4] deals with Enterococcus hirae. Put plainly: Antibacterial activity against Enterococcus hirae ATCC 8043 assessed as reduction in microbial growth after 24 hrs by agar well diffusion assay. It is filed as functional. Conditions: ATCC 8043, 24 h.
Test [5] has as its system Staphylococcus aureus. The test can be described thus: Antibacterial activity against Staphylococcus aureus ATCC 12600 assessed as reduction in microbial growth after 24 hrs by agar well diffusion assay. It is filed as functional. The settings on record: ATCC 12600, 24 h.
Test [6] has as its system Enterococcus hirae. The test can be described thus: Antibacterial activity against Enterococcus hirae ATCC 8043 assessed as reduction in microbial growth at 0.06 to 133 ug/ml after 24 hrs by agar well diffusion assay. It is filed as functional, organism-based. Put shortly:
(§1)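 Modified literature MIC protocol against ATCC pathogens. Antibiotics served as positive control and sterile water with DMSO (<5%) as negative control. For the related well-diffusion work, test samples were dissolved in sterile water with DMSO (<5%). MIC given in μg/mL.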

Test [7] has as its system Staphylococcus epidermidis. The test can be described thus: Antibacterial activity against Staphylococcus epidermidis ATCC 14990 assessed as reduction in microbial growth at 0.06 to 133 ug/ml after 24 hrs by agar well diffusion assay. It is filed as functional, organism-based. In short, it runs like this: as §1
The test system of test [8] is Staphylococcus aureus. Put plainly: Antibacterial activity against Staphylococcus aureus ATCC 12600 assessed as reduction in microbial growth at 0.06 to 133 ug/ml after 24 hrs by agar well diffusion assay. The format is functional, organism-based. In short, it runs like this:
as §1

For test [9], the system named is Streptococcus mutans. The test can be described thus: Antibacterial activity against Streptococcus mutans ATCC 25175 assessed as reduction in microbial growth at 0.06 to 133 ug/ml after 24 hrs by agar well diffusion assay. It is filed as functional, organism-based.
Test [10] deals with Bacillus subtilis. The test can be described thus: Antibacterial activity against Bacillus subtilis ATCC 6633 assessed as reduction in microbial growth at 0.06 to 133 ug/ml after 24 hrs by agar well diffusion assay. It is filed as functional, organism-based. Put shortly: as §1

Drawing on ChEMBL document CHEMBL4602672, “Isolation, Identification, and Decomposition of Antibacterial Dialkylresorcinols from a Chinese Pseudomonas aurantiaca Strain” (2020), this text covers MIC and Activity for twelve compounds.

Active and inactive are the calls of the source.

A word on the MIC: it is the smallest concentration in the dilution series that meets the test's criterion for growth inhibition. Consider `CCCCCCc1c(O)cc(CCCCC)cc1O` [RESORSTATIN], for which the MIC in test [1] amounted to 4.2 µg/mL; in [2], 4.2 µg/mL; in test [3], 8.4 µg/mL; in test [4], 4.2 µg/mL; in [5], 4.2 µg/mL.

For the compound `CC1(C)S[C@@H]2[C@H](NC(=O)Cc3ccccc3)C(=O)N2[C@H]1C(=O)O` [PENICILLIN G], the MIC in test [1] came out at 0.52 µg/mL; in test [2], 1.1 µg/mL; in [5], 0.26 µg/mL.

With `CC1(C)S[C@@H]2[C@H](NC(=O)[C@H](N)c3ccccc3)C(=O)N2[C@H]1C(=O)O` [AMPICILLIN], in test [4], the MIC was found to be 1.1 µg/mL.

On to `CCCCCCCC1=CC(O)(C(=O)CCCCCC)OC1=O` (stereo not given), for which the MIC in test [1] turned out to be 33.4 µg/mL; in [2], 133 µg/mL; in test [3], 33.4 µg/mL; in [4] it was 66.7 µg/mL; in [5], 16.7 µg/mL.

Consider `CCCCCCC1=C(O)C(=O)C(CCCCC)=C(C2=C(CCCCC)C(=O)C(O)=C(CCCCCC)C2=O)C1=O`, for which the result in test [6] and in test [7] was inactive. The minimal inhibitory concentration (MIC) in test [2], in [3] and in [5] was 133 µg/mL in each case.

In the case of `Oc1ccc2nc3ccccc3nc2c1`, the minimal inhibitory concentration (MIC) in test [1] was 33.4 µg/mL. Further, the outcome in test [6], in test [8], in [9] and in test [10] was inactive.

As to `CCCCCCC1=C(O)C(=O)C(CCCCC)=C(c2c(CCCCC)cc(O)c(CCCCCC)c2O)C1=O`, the result in test [6], in test [7] and in test [8] was inactive. The MIC in test [2] came to 133 µg/mL.

For the compound `CN[C@H](CC(C)C)C(=O)N[C@H]1C(=O)N[C@@H](CC(N)=O)C(=O)N[C@H]2C(=O)N[C@H]3C(=O)N[C@H](C(=O)N[C@H](C(=O)O)c4cc(O)cc(O)c4-c4cc3ccc4O)[C@H](O)c3ccc(c(Cl)c3)Oc3cc2cc(c3O[C@@H]2O[C@H](CO)[C@@H](O)[C@H](O)[C@H]2O[C@H]2C[C@](C)(N)[C@H](O)[C@H](C)O2)Oc2ccc(cc2Cl)[C@H]1O` [VANCOMYCIN], the minimal inhibitory concentration (MIC) in [3] came to 1.1 µg/mL.

`CCCCCCC1=C(O)C(=O)C(CCCCC)=CC1=O`: the outcome in [7], in test [8] and in test [10] was inactive. For the same compound, the MIC came to 66.7 µg/mL in test [2], 33.4 µg/mL in test [3] and 133 µg/mL in test [4].

As for `CCCCCCC(=O)C1(O)C=C(CCCCC)C(=O)O1` (stereo not given), the MIC in test [1] was 66.7 µg/mL; in test [2] it was 133 µg/mL; in [3] it was 66.7 µg/mL; in [4], 133 µg/mL; in test [5], 33.4 µg/mL.

As to `CCCCCCCc1cc(O)c(CCCCCC)c(O)c1`, the MIC in [1] was 8.3 µg/mL; in [2] it was 33.4 µg/mL; in test [3] it was 66.7 µg/mL; in [4], 33.4 µg/mL; in test [5] it was 1.1 µg/mL.

As to `CCCCCCCC1=CC(=O)C(CCCCCC)=C(O)C1=O`, the result in [6], in test [7] and in [10] was inactive. The minimum inhibitory concentration (MIC) in test [2] and in [5] was 133 µg/mL throughout.
